System: U2OS
Assay: Multiplex assay against U2OS
Format: toxicity, cell-based
Settings: human
Procedure, shortened: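 Phenotypes for tubulin, mitochondrial mass and membrane permeability are expressed as per cents of healthy-nucleus cells. Cells were stained live at seeding with Hoechst33342, BioTracker Green Microtubule Cytoskeleton Dye, MitoTracker Red and Annexin V Alexa Fluor 680, then imaged after compound addition on a CQ1 microscope at 37°C and 5% CO2. Machine-learning gating in CellPathfinder separated Hoechst high-intensity objects from normal cells, divided normal cells by nuclear state (healthy, pyknosed, fragmented) and divided pyknosed cells into mitotic or apoptotic.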

[1] = 12 h, 1 µM, compound concentration 1 uM, replicate 1
[2] = 12 h, 1 µM, compound concentration 1 uM, replicate 2
[3] = 12 h, 10 µM, compound concentration 10 uM, replicate 1
[4] = 12 h, 10 µM, compound concentration 10 uM, replicate 2
[5] = 24 h, 1 µM, compound concentration 1 uM, replicate 1
[6] = 24 h, 1 µM, compound concentration 1 uM, replicate 2
[7] = 24 h, 10 µM, compound concentration 10 uM, replicate 1
[8] = 24 h, 10 µM, compound concentration 10 uM, replicate 2
[9] = 48 h, 1 µM, compound concentration 1 uM, replicate 1
[10] = 48 h, 1 µM, compound concentration 1 uM, replicate 2
[11] = 48 h, 10 µM, compound concentration 10 uM, replicate 1
[12] = 48 h, 10 µM, compound concentration 10 uM, replicate 2

## Cc1cc(=O)n(C)c2cc(N3C(=O)CC[C@H](NS(=O)(=O)CC(C)C)[C@H]3c3ccc(Cl)cc3)ccc12
[1]
  Population Apoptotic (%): 87%
  Population Fragmented Nuclei (%): 24%
  Population Healthy Nuclei (%): 66%
  Population Hoechst High Intensity Objects (%): 3%
  Population Membrane Permeable-Phenotype (%): 3%
  Population Mitochondria Different-Phenotype (%): 1%
  Population Mitotic Cells (%): 12%
  Population Normal (%): 96%
  Population Pyknosed Nuclei (%): 9%
  Population Tubulin-Different-Phenotype (%): 1%
  Total Cell Count: 263
[2]
  Population Apoptotic (%): 63%
  Population Fragmented Nuclei (%): 21%
  Population Healthy Nuclei (%): 68%
  Population Hoechst High Intensity Objects (%): 1%
  Population Membrane Permeable-Phenotype (%): 2%
  Population Mitochondria Different-Phenotype (%): 2%
  Population Mitotic Cells (%): 36%
  Population Normal (%): 98%
  Population Pyknosed Nuclei (%): 10%
  Total Cell Count: 110
[3]
  Population Apoptotic (%): 57%
  Population Fragmented Nuclei (%): 21%
  Population Healthy Nuclei (%): 55%
  Population Hoechst High Intensity Objects (%): 5%
  Population Membrane Permeable-Phenotype (%): 63%
  Population Mitochondria Different-Phenotype (%): 44%
  Population Mitotic Cells (%): 42%
  Population Normal (%): 94%
  Population Pyknosed Nuclei (%): 23%
  Population Tubulin-Different-Phenotype (%): 65%
  Total Cell Count: 240
[4]
  Population Fragmented Nuclei (%): 16%
  Population Healthy Nuclei (%): 60%
  Population Hoechst High Intensity Objects (%): 3%
  Population Membrane Permeable-Phenotype (%): 35%
  Population Mitochondria Different-Phenotype (%): 68%
  Population Normal (%): 96%
  Population Tubulin-Different-Phenotype (%): 60%
  Total Cell Count: 83
[5]
  Population Apoptotic (%): 74%
  Population Fragmented Nuclei (%): 20%
  Population Healthy Nuclei (%): 68%
  Population Hoechst High Intensity Objects (%): 3%
  Population Membrane Permeable-Phenotype (%): 6%
  Population Mitochondria Different-Phenotype (%): 3%
  Population Mitotic Cells (%): 25%
  Population Normal (%): 96%
  Population Pyknosed Nuclei (%): 11%
  Population Tubulin-Different-Phenotype (%): 4%
  Total Cell Count: 322
[6]
  Population Apoptotic (%): 82%
  Population Fragmented Nuclei (%): 18%
  Population Healthy Nuclei (%): 69%
  Population Hoechst High Intensity Objects (%): 1%
  Population Membrane Permeable-Phenotype (%): 9%
  Population Mitochondria Different-Phenotype (%): 2%
  Population Mitotic Cells (%): 17%
  Population Normal (%): 98%
  Population Tubulin-Different-Phenotype (%): 6%
  Total Cell Count: 146
[7]
  Population Apoptotic (%): 71%
  Population Fragmented Nuclei (%): 20%
  Population Healthy Nuclei (%): 56%
  Population Hoechst High Intensity Objects (%): 5%
  Population Membrane Permeable-Phenotype (%): 25%
  Population Mitochondria Different-Phenotype (%): 40%
  Population Mitotic Cells (%): 28%
  Population Normal (%): 94%
  Population Pyknosed Nuclei (%): 23%
  Population Tubulin-Different-Phenotype (%): 28%
  Total Cell Count: 262
[8]
  Population Apoptotic (%): 81%
  Population Fragmented Nuclei (%): 26%
  Population Healthy Nuclei (%): 62%
  Population Hoechst High Intensity Objects (%): 2%
  Population Membrane Permeable-Phenotype (%): 36%
  Population Mitochondria Different-Phenotype (%): 59%
  Population Mitotic Cells (%): 18%
  Population Normal (%): 97%
  Population Pyknosed Nuclei (%): 10%
  Population Tubulin-Different-Phenotype (%): 50%
  Total Cell Count: 108
[9]
  Population Apoptotic (%): 77%
  Population Fragmented Nuclei (%): 14%
  Population Healthy Nuclei (%): 73%
  Population Hoechst High Intensity Objects (%): 1%
  Population Membrane Permeable-Phenotype (%): 4%
  Population Mitochondria Different-Phenotype (%): 3%
  Population Mitotic Cells (%): 22%
  Population Normal (%): 98%
  Population Pyknosed Nuclei (%): 11%
  Population Tubulin-Different-Phenotype (%): 2%
  Total Cell Count: 508
[10]
  Population Apoptotic (%): 95%
  Population Fragmented Nuclei (%): 15%
  Population Membrane Permeable-Phenotype (%): 6%
  Population Mitochondria Different-Phenotype (%): 5%
  Population Mitotic Cells (%): 5%
  Population Pyknosed Nuclei (%): 10%
  Population Tubulin-Different-Phenotype (%): 4%
  Total Cell Count: 199
[11]
  Population Apoptotic (%): 84%
  Population Fragmented Nuclei (%): 25%
  Population Healthy Nuclei (%): 51%
  Population Hoechst High Intensity Objects (%): 6%
  Population Membrane Permeable-Phenotype (%): 15%
  Population Mitochondria Different-Phenotype (%): 15%
  Population Mitotic Cells (%): 15%
  Population Normal (%): 93%
  Population Pyknosed Nuclei (%): 22%
  Population Tubulin-Different-Phenotype (%): 10%
  Total Cell Count: 331
[12]
  Population Apoptotic (%): 71%
  Population Fragmented Nuclei (%): 21%
  Population Healthy Nuclei (%): 60%
  Population Hoechst High Intensity Objects (%): 5%
  Population Membrane Permeable-Phenotype (%): 30%
  Population Mitochondria Different-Phenotype (%): 35%
  Population Mitotic Cells (%): 28%
  Population Normal (%): 94%
  Population Pyknosed Nuclei (%): 18%
  Population Tubulin-Different-Phenotype (%): 23%
  Total Cell Count: 120

Source: ChEMBL document CHEMBL5058577, “EUbOPEN Chemogenomics Library 2 (Multiplex)” (2022)
